Results: ChEMBL document CHEMBL4033721, “Design, synthesis and evaluation of indole-2-carboxamides with pan anti-mycobacterial activity” (Bioorg Med Chem, 2017)
Converted amounts (≈) assume the structure as drawn.

Legend:
Mycobacterium avium = assay: Antimycobacterial activity against Mycobacterium avium isolate 104 after 8 days by resazurin microtiter based colorimetric assay; assay type: functional; conditions: isolate 104, 192 h
In short: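 M. avium 104 MICs were read by resazurin microtiter colorimetric assay in 96-well plates, with growth scored visually, in Mueller Hinton II medium.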

[1] = Antimycobacterial activity against Mycobacterium massiliense isolate CIP108297 after 8 days by resazurin microtiter based colorimetric assay; assay type: functional, Mycobacterium abscessus subsp. massiliense; conditions: Mycobacteroides abscessus, isolate CIP108297, 192 h
In short: (§1)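 Resazurin microtiter plate MIC, read by visual scan for growth, in Mueller Hinton II broth. Strains include clinical isolates of M. abscessus complex, M. chelonae, M. avium, M. intracellulare, M. xenopi, P. aeruginosa PAO-1 and S. aureus ATCC 25923.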

[2] = test system: Mycobacteroides abscessus; assay: Antimycobacterial activity against Mycobacterium abscessus ATCC 19977 after 8 days by resazurin microtiter based colorimetric assay; assay type: functional; conditions: ATCC 19977, 192 h; in short: as §1
[3] = test system: Mycobacterium tuberculosis; assay: Antimycobacterial activity against Mycobacterium tuberculosis H37Rv MC2-6206 after 8 days by resazurin microtiter based colorimetric assay; assay type: functional; conditions: H37Rv MC2-6206, 192 h
In short: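 MIC was measured by resazurin microtiter colorimetric assay with visual growth scoring. Medium was 7H9-ADC–0.05% tyloxapol with 0.2% casaminoacids, 48 µg/ml pantothenate and 50 µg/ml L-leucine.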

Mycobacterium xenopi = assay: Antimycobacterial activity against wild type Mycobacterium xenopi isolate 4042 after 8 days by resazurin microtiter based colorimetric assay; assay type: functional; conditions: isolate 4042, 192 h; in short: as §1
Mycobacteroides chelonae = assay: Antimycobacterial activity against Mycobacterium chelonae ATCC 35752 after 8 days by resazurin microtiter based colorimetric assay; assay type: functional; conditions: ATCC 35752, 192 h; in short: as §1
[4] = Antimycobacterial activity against Mycobacterium bolletii ATCC 14472 after 8 days by resazurin microtiter based colorimetric assay; assay type: functional; conditions: Mycobacteroides abscessus, ATCC 14472, 192 h; in short: as §1
[5] = Antimycobacterial activity against Mycobacterium massiliense isolate CRM0019 after 8 days by resazurin microtiter based colorimetric assay; assay type: functional, Mycobacterium abscessus subsp. massiliense; conditions: Mycobacteroides abscessus, isolate CRM0019, 192 h; in short: as §1
[6] = test system: Mycobacterium avium-intracellulare; assay: Antimycobacterial activity against Mycobacterium avium-intracellulare isolate 1956 after 8 days by resazurin microtiter based colorimetric assay; assay type: functional; conditions: isolate 1956, 192 h; in short: as §1
[7] = test system: Mycolicibacterium smegmatis; assay: Antimycobacterial activity against Mycobacterium smegmatis isolate MC2 155 after 8 days by resazurin microtiter based colorimetric assay; assay type: functional; conditions: str. MC2 155, 192 h
[8] = test system: Mycobacteroides abscessus; assay: Antimycobacterial activity against Mycobacterium abscessus isolate DCI 21 after 8 days by resazurin microtiter based colorimetric assay; assay type: functional; conditions: isolate DCI 21, 192 h; in short: as §1
Pseudomonas aeruginosa = assay: Antibacterial activity against Pseudomonas aeruginosa PAO1 after 8 days by resazurin microtiter based colorimetric assay; assay type: functional; conditions: PAO1, 192 h; in short: as §1
[9] = test system: Mycobacteroides abscessus; assay: Bactericidal activity against Mycobacterium abscessus after 8 days by resazurin microtiter based colorimetric assay; assay type: functional
In short: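 MBC90 found by subculturing from the MIC wells onto 7H11 agar. Value is the lowest concentration cutting CFU by 90% versus the inoculum.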

Staphylococcus aureus = assay: Antibacterial activity against Staphylococcus aureus ATCC 25923 after 8 days by resazurin microtiter based colorimetric assay; assay type: functional; conditions: ATCC 25923, 192 h; in short: as §1

Compound | MIC (Mycobacterium avium) | MIC [1] | MIC [2] | MIC [3] | MIC (Mycobacterium xenopi) | MIC (Mycobacteroides chelonae) | MIC [4] | MIC [5] | MIC [6] | MIC [7] | MIC [8] | MIC (Pseudomonas aeruginosa) | MBC90 [9] | MIC (Staphylococcus aureus)
O=C(NCC12CC3CC(CC(C3)C1)C2)c1cc2ccccc2[nH]1 | > 32 µg/mL | 2 µg/mL (≈ 6.48 µM) | 2 µg/mL (≈ 6.48 µM) | > 5 µg/mL | 4 µg/mL (≈ 13 µM) | 1 µg/mL (≈ 3.24 µM) | 2 µg/mL (≈ 6.48 µM) | > 32 µg/mL | > 32 µg/mL | > 20 µg/mL | 2 µg/mL (≈ 6.48 µM) | – | – | –
CCCCCCCNC(=O)c1cc2ccccc2[nH]1 | – | > 32 µg/mL | > 32 µg/mL | > 10 µg/mL | – | > 32 µg/mL | > 32 µg/mL | > 32 µg/mL | – | > 25 µg/mL | > 32 µg/mL | – | – | –
CC1CCC(NC(=O)c2cc3ccccc3[nH]2)CC1 (mixture of isomers) | > 32 µg/mL | 16 µg/mL | > 32 µg/mL | 5 µg/mL | 16 µg/mL | 16 µg/mL | 16 µg/mL | 16 µg/mL | > 32 µg/mL | 12.5 µg/mL | > 32 µg/mL | – | – | –
Cc1cc(C)c2cc(C(=O)NC3CCCCCC3)[nH]c2c1 | 2 µg/mL (≈ 7.03 µM) | ≤ 0.06 µg/mL | ≤ 0.06 µg/mL | 0.08 µg/mL (≈ 0.281 µM) | 0.06 to 0.12 µg/mL (≈ 0.211 to 0.422 µM) | ≤ 0.06 µg/mL | ≤ 0.06 µg/mL | ≤ 0.06 µg/mL | 4 µg/mL (≈ 14.1 µM) | 0.625 µg/mL (≈ 2.2 µM) | ≤ 0.06 µg/mL | > 160 µg/mL | 0.015 µg/mL (≈ 0.0527 µM) | > 160 µg/mL
CCCCCCCCNC(=O)c1cc2ccccc2[nH]1 | – | > 32 µg/mL | > 32 µg/mL | > 10 µg/mL | – | > 32 µg/mL | > 32 µg/mL | > 32 µg/mL | – | > 25 µg/mL | > 32 µg/mL | – | – | –
O=C(NC1CCCCC1)c1cc2ccccc2[nH]1 | – | > 32 µg/mL | > 32 µg/mL | > 10 µg/mL | – | > 32 µg/mL | > 32 µg/mL | > 32 µg/mL | – | > 25 µg/mL | > 32 µg/mL | – | – | –
Cc1cc(C)c2cc(C(=O)NC3CCC(C)CC3)[nH]c2c1 (mixture of isomers) | > 32 µg/mL | ≤ 0.06 µg/mL | ≤ 0.06 µg/mL | 0.31 µg/mL | 0.5 to 1 µg/mL | ≤ 0.06 µg/mL | ≤ 0.06 µg/mL | ≤ 0.06 µg/mL | > 32 µg/mL | > 20 µg/mL | ≤ 0.06 µg/mL | > 160 µg/mL | 0.03 µg/mL | > 160 µg/mL
O=C(NC1CCCC1)c1cc2ccccc2[nH]1 | – | > 32 µg/mL | > 32 µg/mL | > 10 µg/mL | – | > 32 µg/mL | > 32 µg/mL | > 32 µg/mL | – | > 25 µg/mL | > 32 µg/mL | – | – | –
CCCCCCCNC(=O)c1cc2c(C)cc(C)cc2[nH]1 | > 32 µg/mL | > 32 µg/mL | > 32 µg/mL | > 5 µg/mL | > 32 µg/mL | > 32 µg/mL | 32 µg/mL (≈ 112 µM) | > 32 µg/mL | > 32 µg/mL | 5 µg/mL (≈ 17.5 µM) | > 32 µg/mL | – | – | –
Cc1cc(C)c2cc(C(=O)NC(C)C34CC5CC(CC(C5)C3)C4)[nH]c2c1 (centres undefined) | > 32 µg/mL | 8 µg/mL (≈ 22.8 µM) | 16 µg/mL (≈ 45.6 µM) | 0.31 µg/mL (≈ 0.884 µM) | > 32 µg/mL | 16 µg/mL (≈ 45.6 µM) | 16 µg/mL (≈ 45.6 µM) | 8 µg/mL (≈ 22.8 µM) | > 32 µg/mL | > 20 µg/mL | > 32 µg/mL | – | – | –
O=C(NCc1cccc(Cl)c1)c1cc2ccccc2[nH]1 | – | > 32 µg/mL | > 32 µg/mL | > 5 µg/mL | – | > 32 µg/mL | > 32 µg/mL | > 32 µg/mL | – | > 20 µg/mL | > 32 µg/mL | – | – | –
CC(NC(=O)c1cc2ccccc2[nH]1)C12CC3CC(CC(C3)C1)C2 (centres undefined) | > 32 µg/mL | 8 µg/mL (≈ 24.8 µM) | 16 µg/mL (≈ 49.6 µM) | > 5 µg/mL | 8 µg/mL (≈ 24.8 µM) | 2 µg/mL (≈ 6.2 µM) | 16 µg/mL (≈ 49.6 µM) | 8 µg/mL (≈ 24.8 µM) | 32 µg/mL (≈ 99.2 µM) | > 20 µg/mL | 16 µg/mL (≈ 49.6 µM) | – | – | –
CCC12CC3CC(C1)CC(NC(=O)c1cc4ccccc4[nH]1)(C3)C2 | > 32 µg/mL | > 32 µg/mL | > 32 µg/mL | 1.25 µg/mL (≈ 3.88 µM) | 1 to 2 µg/mL (≈ 3.1 to 6.2 µM) | > 32 µg/mL | > 32 µg/mL | > 32 µg/mL | > 32 µg/mL | > 20 µg/mL | > 32 µg/mL | – | – | –
